The source of these data is ChEMBL document CHEMBL1138918, “Discovery of potent and orally available malonyl-CoA decarboxylase inhibitors as cardioprotective agents” (J Med Chem, 2006).

The species entered for data set [1] is Rattus norvegicus. As to the kind of experiment: Increase in glucose oxidation rate in rat heart at 10 uM relative to control. It counts as functional. Put shortly:
(§1)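 Isolated working rat hearts; glucose oxidation rate expressed as ratio of compound-treated to 0.05% DMSO vehicle control, n = 8 hearts; test concentration 10 µM, or 1 µM where stated.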

Data set [2] is filed under the species Rattus norvegicus. Nature of the data set: Cardioprotective activity in global ischemia-reperfusion rat model. Format: functional, organism-based. Put shortly:
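Isolated rat hearts perfused aerobically 30 min, then 30 min global no-flow ischemia and 60 min aerobic reperfusion; compound at 1 µM added to perfusate either before ischemia or at onset of reperfusion.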

Data set [3] can be described thus: Tmax in Sprague-Dawley rat at 10 mg/kg, po. Format: ADME, organism-based. On the set-up: dose 10 mg/kg, route oral. The following applies: in vivo.
The nature of data set [4]: Half life in Sprague-Dawley rat at 10 mg/kg, iv. The following applies: in vivo. Format: ADME, organism-based. Also on record: dose 10 mg/kg, route intravenous.
Data set [5] in a line: Cmax in Sprague-Dawley rat at 10 mg/kg, po. It counts as ADME, organism-based. Also on record: dose 10 mg/kg, route oral. To be noted: in vivo.
For data set [6], the system named is Rattus norvegicus. As to the kind of experiment: Volume of distribution in Sprague-Dawley rat at 10 mg/kg, iv or po. On the set-up: dose 10 mg/kg, route oral. Format: ADME, organism-based. To be noted: in vivo.
The nature of data set [7]: Oral bioavailability in Sprague-Dawley rat at 10 mg/kg, iv and po. It counts as ADME, organism-based. To be noted: in vivo. The gist of the method:
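Rats dosed iv and po; F computed as ratio of dose-normalized oral to iv plasma AUC over the same time frame.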

The species named for data set [8] is Rattus norvegicus. Nature of the data set: Increase in glucose oxidation rate in rat heart at 1 uM relative to control. Format: functional. Put shortly:
as §1

The structures appear in SMILES notation. Active and inactive are the calls of the source. The calls are words filed in the database; no cut-off is given here.

In the data set listed under Rattus norvegicus [1], `CC(C)(C)OCCCNC(=O)C1=NOC(C(O)(C(F)(F)F)C(F)(F)F)C1` (stereo unspecified) showed an Activity of 5.42%.
Consider `C[C@@H](CC(=O)OC(C)(C)C)NC(=O)C1=NOC(C(O)(C(F)(F)F)C(F)(F)F)C1` (stereo partly specified), for which the Activity in the data set listed under Rattus norvegicus [1] stood at 5.01%.
On the same count and under the same terms, the result for `CC(C)CN(CC(C)C)C(=O)C1=NOC(C(O)(C(F)(F)F)C(F)(F)F)C1` (stereo unspecified) reads 2.11%.
As to `CC(C)CC(CC(=O)OC(C)(C)C)NC(=O)C1=NOC(C(O)(C(F)(F)F)C(F)(F)F)C1` (stereo unspecified), the Activity in the data set filed under Rattus norvegicus [1] is 4.28%.
`CCCCCC(C)NC(=O)C1=NOC(C(O)(C(F)(F)F)C(F)(F)F)C1` (stereo unspecified) came in with an Activity in the data set listed under Rattus norvegicus [1] of 0.8%.
`CC(C)(C)OC(=O)CCNC(=O)C1=NOC(C(O)(C(F)(F)F)C(F)(F)F)C1` (stereo unspecified) displayed an Activity in the data set filed under Rattus norvegicus [1] of 4.54%.
In turn, `CC(C)C[C@@H](CC(=O)OC(C)(C)C)NC(=O)C1=NOC(C(O)(C(F)(F)F)C(F)(F)F)C1` (stereo partly specified) gave an Activity in the data set filed under Rattus norvegicus [1] of 3.24%.
Still for that read-out and setting: the result for `CC(C)CCCC(C)NC(=O)C1=NOC(C(O)(C(F)(F)F)C(F)(F)F)C1` (stereo unspecified) reads 1.26%.
Take `CC(CC(=O)OC(C)(C)C)NC(=O)C1=NOC(C(O)(C(F)(F)F)C(F)(F)F)C1` (stereo unspecified): the outcome in the data set listed under Rattus norvegicus [2] was Active. Further, the Activity in the data set filed under Rattus norvegicus [1] is 7.32%; in the data set filed under Rattus norvegicus [8] it was 3.07%. Further, the Tmax (in general, the time from dosing to the highest level) in data set [3] was found to be 0.5 h. The half-life – broadly, the time in which the quantity being followed falls by half – in data set [4] was 2.3 h. Further, the maximum concentration (Cmax) (in general, the maximum level reached in the sampled fluid or tissue) in data set [5] is 2680 ng/mL. The compound also gave a Vss with Rattus norvegicus [6] of 2.193 L/kg. Besides, in data set [7], the bioavailability (usually dose-corrected exposure relative to a reference, in per cent) stood at 74%.
